Screening results as filed in PubChem.
Only some compounds are listed: those with a hit (about 1.8% of all), similar ones and a draw of the others.
M5 PAM = human M5 muscarinic receptor positive allosteric modulators, primary screen, CHO-K1 cells, Fluo-8 calcium fluorescence; CHO-K1 hM5, ACh EC20 PAM; 0% = ACh EC20, 100% = ACh EC100; AID 624038, 2012; Muscarinic acetylcholine receptor M5 (Homo sapiens), P08912; activation, % at 3 µM; 360,000 compounds, 0.3% hits;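 active = activation above the run cutoff, the mean activation of all test compounds plus 3 SD, cut at about 18% in these data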
Target sequence (P08912 whole entry, looked up): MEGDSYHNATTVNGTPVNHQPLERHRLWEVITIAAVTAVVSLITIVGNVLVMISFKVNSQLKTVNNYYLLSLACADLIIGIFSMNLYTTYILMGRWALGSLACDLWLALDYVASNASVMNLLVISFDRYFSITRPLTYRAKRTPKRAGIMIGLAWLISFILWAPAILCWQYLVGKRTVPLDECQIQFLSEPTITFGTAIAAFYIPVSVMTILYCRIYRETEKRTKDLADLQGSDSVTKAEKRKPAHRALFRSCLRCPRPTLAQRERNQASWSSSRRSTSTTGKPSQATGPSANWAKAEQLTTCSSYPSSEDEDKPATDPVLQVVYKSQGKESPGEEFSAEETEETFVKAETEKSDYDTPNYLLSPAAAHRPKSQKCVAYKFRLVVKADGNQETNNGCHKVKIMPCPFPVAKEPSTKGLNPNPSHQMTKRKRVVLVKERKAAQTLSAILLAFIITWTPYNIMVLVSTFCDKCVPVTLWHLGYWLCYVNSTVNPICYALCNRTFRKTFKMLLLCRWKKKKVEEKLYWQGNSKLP
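Assay system: CHO-K1 hM5 cells / Incubation: Fluo-8 loading 80 min at 37 °C plus 30 min room temperature / Technique: Fluo-8 calcium dye fluorescence, kinetic read / Repeats: single replicate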
M5 ag = human M5 muscarinic receptor agonists, primary screen, CHO-K1 cells, Fluo-8 calcium fluorescence | 360,000 compounds, 0.19% hits | activation, % at 3 µM | AID 624037, 2012 | Muscarinic acetylcholine receptor M5 (Homo sapiens), P08912 | CHO-K1 hM5 cells; 0% DMSO wells, 100% maximal acetylcholine response;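 active = activation above the run's mean over test compounds plus 3 SD, cut at about 23% in these data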;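 note: signal is peak over basal fluorescence ratio across the kinetic read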
CHRM4 antagonist = human M4 muscarinic receptor antagonists, primary screen, CHO cells, Fluo-8 calcium fluorescence; Muscarinic acetylcholine receptor M4 (Homo sapiens), P08173; 360,000 compounds, 0.73% hits; CHO-hM4 cells, ACh EC80; AID 624125, 2012; inhibition, % at 3 µM;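 active = inhibition above its plate's cutoff, the mean inhibition of sample wells plus 3 SD, cut at about 27% in these data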;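 note: 0% = acetylcholine EC80 with DMSO and 100% = DMSO without agonist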
M5 antag = human M5 muscarinic receptor antagonists, primary screen, CHO cells, Fluo-8 calcium fluorescence; Muscarinic acetylcholine receptor M5 (Homo sapiens), P08912; CHO-hM5 cells, ACh EC80; inhibition, % at 3 µM; 360,000 compounds, 0.59% hits;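 active = inhibition above a per-plate cutoff, the mean of that plate's test compounds plus 3 SD, cut at about 27% in these data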;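 note: 0% = acetylcholine EC80 with DMSO and 100% = DMSO without agonist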
M4 ag = human M4 muscarinic receptor agonists, primary screen, CHO-K1 cells, Fluo-8 calcium fluorescence; CHO-K1 hM4/Gqi5; vehicle 0%, full acetylcholine response 100%; activation, % at 3 µM; AID 624127, 2012; 360,000 compounds, 0.14% hits;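 active = activation above the run mean over all test wells plus 3 SD, cut at about 32% in these data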;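 note: peak over basal fluorescence ratio per well then scaled between controls; 0% = DMSO wells and 100% = acetylcholine at EC100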
CHRM4 PAM = human M4 muscarinic receptor positive allosteric modulators, primary screen, CHO-K1 cells, Fluo-8 calcium fluorescence | activation, % at 3 µM | AID 624126, 2012 | 360,000 compounds, 0.4% hits | Muscarinic acetylcholine receptor M4 (Homo sapiens), P08173 | CHO-K1 hM4/Gqi5, ACh EC20; 0% = ACh EC20, 100% = maximal ACh;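 active = activation above its plate's cutoff, the mean activation of sample wells plus 3 SD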
Active calls of the source: *.

SMILES | M5 PAM | M5 ag | CHRM4 antagonist | M5 antag | M4 ag | CHRM4 PAM
COc1ccc(C)cc1Nc1n[n+](-c2ccccc2)c(-c2c(OC)ccc3ccccc23)s1 | -31 | -2 | 17 | 27* | 21 | -6
Cc1ccccc1N1CCN(CCN2C(=O)CC(=C3c4ccccc4-c4ccccc43)C2=O)CC1 | 6 | 2 | -11 | -4 | 1 | 14
CC(=O)N1CCN(Cc2nc(C(c3ccccc3)c3ccccc3)no2)CC1 | -17 | -10 | 3 | 4 | 1 | -6
CCCc1nc2c3ccccc3ccn2c1Cc1ccccc1 | -22 | -7 | 13 | 28* | 2 | -17
COc1ccccc1NS(=O)(=O)c1cccc(NC(=O)Nc2cccc(Cl)c2)c1 | -19 | 5 | 47* | 59* | 18 | -15
CCSc1nnc(NC(=O)CSc2nncc(=O)n2N)s1 | 6 | 6 | -4 | 15 | 0 | 4
CO[C@@]1(NC(=O)C2SC(=C(C(N)=O)C(=O)O)S2)C(=O)N2C(C(=O)O)=C(CSc3nnnn3C)CS[C@@H]21 (stereo not given in full) | -1 | 1 | 43* | -1 | 1 | -7
COc1ccc(N2CC(C(=O)Nc3c4c(nn3-c3ccc(OC)cc3)CS(=O)(=O)C4)CC2=O)cc1 (stereo not given) | -2 | -2 | -11 | -15 | 0 | 20*
Cc1ccc(C(=O)CCC(=O)Nc2ncccc2C)cc1 | 19* | 8 | -2 | 0 | 2 | 20
CC(=O)[C@@]1(O)Cc2c(O)c3c(c(O)c2[C@H](O[C@H]2C[C@H](N)[C@H](O)[C@H](C)O2)C1)C(=O)c1ccccc1C3=O | -2 | 26* | 10 | 8 | 36* | 0
O=C1N/C(=C/c2ccc(N3CCCC3)cc2)C(=O)N1c1ccccc1 | -4 | -2 | -6 | -5 | 1 | -7
O=C1CC(N(O)c2ccccc2)C(=O)N1c1cc(Cl)cc(Cl)c1 (stereo not given) | -3 | 30* | 4 | -10 | 1 | 4
O=c1[nH]c2cc(F)ccc2c2ccc(F)cc12 | 19* | -2 | -13 | -9 | 1 | -2
CCOC(=O)CSc1nc(C)c(CC)c(C)c1C(N)=O | 1 | 2 | 3 | 3 | 0 | 2
CCc1c(C)nc(SCC(N)=O)c(C#N)c1C | -1 | 1 | -1 | 5 | 1 | 0
O=C(CCCC1=NS(=O)(=O)c2ccccc2N1)N1CCN(c2ccc(Cl)cc2)CC1 | -10 | 6 | -13 | 9 | 11 | -3
CC1=CC(C)(C)N(C(=O)c2ccccc2)c2ccc(C)cc21 | 6 | 23* | 2 | 2 | 8 | -5
CC(C)(C)c1ccc(/C=N/NC(=S)NCc2ccccc2)cc1 | -1 | 1 | -9 | 4 | 2 | 25*
Cc1ccc(C(=O)CCC(=O)OCC(=O)N2CCN(S(=O)(=O)c3ccc(C)cc3C)CC2)cc1 | -17 | 4 | 13 | 17 | 15 | -4
COC(=O)Cc1[nH]c(=S)[nH]c1C(=O)OC | 7 | -1 | -4 | 5 | 2 | 33*
CCOC(=O)N1CCC(N(CCN(C)C)C(=S)Nc2ccccc2OC)CC1 | 5 | -7 | -1 | 6 | 0 | -14
Cc1cc(NC(=O)c2ccccc2C)n(-c2cccc(F)c2)n1 | 0 | -3 | 0 | -1 | 1 | -5
